ChEMBL document CHEMBL1944511, “Bakuchiol derivatives as novel and potent cytotoxic agents: a report” (Eur J Med Chem, 2012)

What was measured:
MCF7 [1] = test: Growth inhibition of human MCF7 cells at 50 uM after 48 hrs by sulpharhodamine B assay; format: functional; details: MCF7, 48 h, read-out: GI
Summary of the method: (§1)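 This is the SRB protein-stain assay on adherent cells in RPMI-1640/MEM with 10% FCS. Each compound in DMSO (vehicle <0.2%) was applied at a single fixed concentration for 48 h. Cells were fixed with TCA and stained with SRB, and the dye was solubilised in Tris and read at 570/620 nm. Percent growth inhibition is relative to vehicle-treated controls, reported as mean ± SD of three experiments run in triplicate.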

A549 [2] = test: Growth inhibition of human A549 cells at 50 uM after 48 hrs by sulpharhodamine B assay; format: functional; details: A549, 48 h, read-out: GI; summary of the method: as §1
PC-3 [3] = test: Growth inhibition of human PC3 cells at 50 uM after 48 hrs by sulpharhodamine B assay; format: functional; details: PC-3, 48 h, read-out: GI
Summary of the method: (§2)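 Cells grown in RPMI-1640/MEM with 10% FCS, penicillin/streptomycin, 37 °C, 5% CO2. Seeded in 96-well plates, allowed to adhere overnight, then exposed 48 h to analogs in DMSO (vehicle <0.2% in controls). TCA-fixed, stained with 0.4% SRB in 1% acetic acid, dye solubilized in 10 mM Tris base, OD 570 nm (ref 620 nm). Mean ± SD of three experiments run in triplicate.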

OVCAR-5 [4] = test: Growth inhibition of human OVCAR5 cells at 50 uM after 48 hrs by sulpharhodamine B assay; format: functional; details: OVCAR-5, 48 h, read-out: GI; summary of the method: as §1
IMR-32 [5] = test: Growth inhibition of human IMR32 cells at 50 uM after 48 hrs by sulpharhodamine B assay; format: functional; details: IMR-32, 48 h, read-out: GI; summary of the method: as §1
HeLa [6] = test: Growth inhibition of human HeLa cells at 50 uM after 48 hrs by sulpharhodamine B assay; format: functional; details: read-out: GI; summary of the method: as §1
THP-1 [7] = test: Growth inhibition of human THP1 cells at 50 uM after 48 hrs by sulpharhodamine B assay; format: functional; details: THP-1, 48 h, read-out: GI; summary of the method: as §2
A549 [8] = test: Growth inhibition of human A549 cells at 20 uM after 48 hrs by sulpharhodamine B assay; format: functional; details: A549, 48 h, read-out: GI; summary of the method: as §1
PC-3 [9] = test: Growth inhibition of human PC3 cells at 20 uM after 48 hrs by sulpharhodamine B assay; format: functional; details: PC-3, 48 h, read-out: GI; summary of the method: as §1
IMR-32 [10] = test: Growth inhibition of human IMR32 cells at 20 uM after 48 hrs by sulpharhodamine B assay; format: functional; details: IMR-32, 48 h, read-out: GI; summary of the method: as §1
THP-1 [11] = test: Growth inhibition of human THP1 cells at 20 uM after 48 hrs by sulpharhodamine B assay; format: functional; details: THP-1, 48 h, read-out: GI; summary of the method: as §2
MCF7 [12] = test: Growth inhibition of human MCF7 cells at 30 uM after 48 hrs by sulpharhodamine B assay; format: functional; details: MCF7, 48 h, read-out: GI; summary of the method: as §1
A549 [13] = test: Growth inhibition of human A549 cells at 30 uM after 48 hrs by sulpharhodamine B assay; format: functional; details: A549, 48 h, read-out: GI; summary of the method: as §1
PC-3 [14] = test: Growth inhibition of human PC3 cells at 30 uM after 48 hrs by sulpharhodamine B assay; format: functional; details: PC-3, 48 h, read-out: GI; summary of the method: as §2
OVCAR-5 [15] = test: Growth inhibition of human OVCAR5 cells at 30 uM after 48 hrs by sulpharhodamine B assay; format: functional; details: OVCAR-5, 48 h, read-out: GI; summary of the method: as §1
IMR-32 [16] = test: Growth inhibition of human IMR32 cells at 30 uM after 48 hrs by sulpharhodamine B assay; format: functional; details: IMR-32, 48 h, read-out: GI; summary of the method: as §1
HeLa [17] = test: Growth inhibition of human HeLa cells at 30 uM after 48 hrs by sulpharhodamine B assay; format: functional; details: read-out: GI; summary of the method: as §1
THP-1 [18] = test: Growth inhibition of human THP1 cells at 30 uM after 48 hrs by sulpharhodamine B assay; format: functional; details: THP-1, 48 h, read-out: GI; summary of the method: as §2
MCF7 [19] = test: Growth inhibition of human MCF7 cells at 10 uM after 48 hrs by sulpharhodamine B assay; format: functional; details: MCF7, 48 h, read-out: GI; summary of the method: as §1
MCF7 [20] = test: Growth inhibition of human MCF7 cells at 5 uM after 48 hrs by sulpharhodamine B assay; format: functional; details: MCF7, 48 h, read-out: GI; summary of the method: as §1
HEp-2 [21] = test: Growth inhibition of human Hep2 cells at 50 uM after 48 hrs by sulpharhodamine B assay; format: functional; details: HEp-2, 48 h, read-out: GI; summary of the method: as §1
HEp-2 [22] = test: Growth inhibition of human Hep2 cells at 30 uM after 48 hrs by sulpharhodamine B assay; format: functional; details: HEp-2, 48 h, read-out: GI; summary of the method: as §1
HEp-2 [23] = test: Growth inhibition of human Hep2 cells at 20 uM after 48 hrs by sulpharhodamine B assay; format: functional; details: HEp-2, 48 h, read-out: GI; summary of the method: as §1
HEp-2 [24] = test: Growth inhibition of human Hep2 cells at 10 uM after 48 hrs by sulpharhodamine B assay; format: functional; details: HEp-2, 48 h, read-out: GI; summary of the method: as §1
HEp-2 [25] = test: Growth inhibition of human Hep2 cells at 5 uM after 48 hrs by sulpharhodamine B assay; format: functional; details: HEp-2, 48 h, read-out: GI; summary of the method: as §1
A549 [26] = test: Growth inhibition of human A549 cells at 10 uM after 48 hrs by sulpharhodamine B assay; format: functional; details: A549, 48 h, read-out: GI; summary of the method: as §1
A549 [27] = test: Growth inhibition of human A549 cells at 5 uM after 48 hrs by sulpharhodamine B assay; format: functional; details: A549, 48 h, read-out: GI; summary of the method: as §1
DU-145 [28] = test: Growth inhibition of human DU145 cells at 20 uM after 48 hrs by sulpharhodamine B assay; format: functional; details: DU-145, 48 h, read-out: GI; summary of the method: as §1
DU-145 [29] = test: Growth inhibition of human DU145 cells at 10 uM after 48 hrs by sulpharhodamine B assay; format: functional; details: DU-145, 48 h, read-out: GI; summary of the method: as §1
DU-145 [30] = test: Growth inhibition of human DU145 cells at 5 uM after 48 hrs by sulpharhodamine B assay; format: functional; details: DU-145, 48 h, read-out: GI; summary of the method: as §1
THP-1 [31] = test: Growth inhibition of human THP1 cells at 10 uM after 48 hrs by sulpharhodamine B assay; format: functional; details: THP-1, 48 h, read-out: GI; summary of the method: as §2
THP-1 [32] = test: Growth inhibition of human THP1 cells at 5 uM after 48 hrs by sulpharhodamine B assay; format: functional; details: THP-1, 48 h, read-out: GI; summary of the method: as §2
PC-3 [33] = test: Growth inhibition of human PC3 cells at 10 uM after 48 hrs by sulpharhodamine B assay; format: functional; details: PC-3, 48 h, read-out: GI; summary of the method: as §1
PC-3 [34] = test: Growth inhibition of human PC3 cells at 5 uM after 48 hrs by sulpharhodamine B assay; format: functional; details: PC-3, 48 h, read-out: GI; summary of the method: as §2
IMR-32 [35] = test: Growth inhibition of human IMR32 cells at 10 uM after 48 hrs by sulpharhodamine B assay; format: functional; details: IMR-32, 48 h, read-out: GI; summary of the method: as §1
IMR-32 [36] = test: Growth inhibition of human IMR32 cells at 5 uM after 48 hrs by sulpharhodamine B assay; format: functional; details: IMR-32, 48 h, read-out: GI; summary of the method: as §1
HCT-15 [37] = test: Growth inhibition of human HCT15 cells at 20 uM after 48 hrs by sulpharhodamine B assay; format: functional; details: HCT-15, 48 h, read-out: GI; summary of the method: as §1
HCT-15 [38] = test: Growth inhibition of human HCT15 cells at 10 uM after 48 hrs by sulpharhodamine B assay; format: functional; details: HCT-15, 48 h, read-out: GI; summary of the method: as §1
HCT-15 [39] = test: Growth inhibition of human HCT15 cells at 5 uM after 48 hrs by sulpharhodamine B assay; format: functional; details: HCT-15, 48 h, read-out: GI; summary of the method: as §1
THP-1 [40] = test: Cytotoxicity against human THP1 cells after 48 hrs by sulpharhodamine B assay; format: functional, cell-based; details: THP-1, 48 h
Summary of the method: (§3)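 Cells were grown in RPMI-1640/MEM with 10% FCS and penicillin/streptomycin at 37 °C under 5% CO2, then seeded and left to adhere overnight. Analogs in DMSO (vehicle <0.2%) were added at several concentrations for 48 h. Cells were fixed with cold 50% TCA, stained with 0.4% SRB in 1% acetic acid, solubilised in 10 mM Tris, and read at OD 570/620 nm. IC50 came from non-linear regression.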

DU-145 [41] = test: Cytotoxicity against human DU145 cells after 48 hrs by sulpharhodamine B assay; format: functional, cell-based; details: DU-145, 48 h; summary of the method: as §3
PC-3 [42] = test: Cytotoxicity against human PC3 cells after 48 hrs by sulpharhodamine B assay; format: functional, cell-based; details: PC-3, 48 h; summary of the method: as §3
HEp-2 [43] = test: Cytotoxicity against human Hep2 cells after 48 hrs by sulpharhodamine B assay; format: functional, cell-based; details: HEp-2, 48 h; summary of the method: as §3
MCF7 [44] = test: Cytotoxicity against human MCF7 cells after 48 hrs by sulpharhodamine B assay; format: functional, cell-based; details: MCF7, 48 h; summary of the method: as §3
A549 [45] = test: Cytotoxicity against human A549 cells after 48 hrs by sulpharhodamine B assay; format: functional, cell-based; details: A549, 48 h; summary of the method: as §3
SF-295 = test: Cytotoxicity against human SF295 cells after 48 hrs by sulpharhodamine B assay; format: functional, cell-based; details: SF-295, 48 h; summary of the method: as §3
HCT-15 [46] = test: Cytotoxicity against human HCT15 cells after 48 hrs by sulpharhodamine B assay; format: functional, cell-based; details: HCT-15, 48 h; summary of the method: as §3
MCF7 [47] = test: Growth inhibition of human MCF7 cells at 20 uM after 48 hrs by sulpharhodamine B assay; format: functional; details: MCF7, 48 h, read-out: GI; summary of the method: as §1

SMILES: C=C[C@@](C)(/C=C/c1ccc(OC(C)=O)cc1)CCC=C(C)C [ACETYLBAKUCHIOL]
- inhibition of growth at 50 µM (MCF7 [1]): 75%
- inhibition of growth at 50 µM (A549 [2]): 72%
- inhibition of growth at 50 µM (PC-3 [3]): 67%
- inhibition of growth at 50 µM (OVCAR-5 [4]): 71%
- inhibition of growth at 50 µM (IMR-32 [5]): 71%
- inhibition of growth at 50 µM (HeLa [6]): 63%
- inhibition of growth at 50 µM (THP-1 [7]): 81%
- inhibition of growth at 20 µM (A549 [8]): 1%
- inhibition of growth at 20 µM (PC-3 [9]): 45%
- inhibition of growth at 20 µM (IMR-32 [10]): 48%
- inhibition of growth at 20 µM (THP-1 [11]): 50%
- inhibition of growth at 30 µM (MCF7 [12]): 56%
- inhibition of growth at 30 µM (A549 [13]): 60%
- inhibition of growth at 30 µM (PC-3 [14]): 60%
- inhibition of growth at 30 µM (OVCAR-5 [15]): 62%
- inhibition of growth at 30 µM (IMR-32 [16]): 59%
- inhibition of growth at 30 µM (HeLa [17]): 45%
- inhibition of growth at 30 µM (THP-1 [18]): 63%
- inhibition of growth at 10 µM (MCF7 [19]): 31%
- inhibition of growth at 5 µM (MCF7 [20]): 15%
- inhibition of growth at 50 µM (HEp-2 [21]): 52%
- inhibition of growth at 30 µM (HEp-2 [22]): 51%
- inhibition of growth at 20 µM (HEp-2 [23]): 46%
- inhibition of growth at 10 µM (HEp-2 [24]): 30%
- inhibition of growth at 5 µM (HEp-2 [25]): 14%
- inhibition of growth at 10 µM (A549 [26]): 22%
- inhibition of growth at 5 µM (A549 [27]): 13%
- inhibition of growth at 20 µM (DU-145 [28]): 42%
- inhibition of growth at 10 µM (DU-145 [29]): 29%
- inhibition of growth at 5 µM (DU-145 [30]): 19%
- inhibition of growth at 10 µM (THP-1 [31]): 44%
- inhibition of growth at 5 µM (THP-1 [32]): 34%
- inhibition of growth at 10 µM (PC-3 [33]): 32%
- inhibition of growth at 5 µM (PC-3 [34]): 21%
- inhibition of growth at 10 µM (IMR-32 [35]): 34%
- inhibition of growth at 5 µM (IMR-32 [36]): 27%
- inhibition of growth at 20 µM (HCT-15 [37]): 57%
- inhibition of growth at 10 µM (HCT-15 [38]): 46%
- inhibition of growth at 5 µM (HCT-15 [39]): 31%
- IC50 (THP-1 [40]): 18 µM
- IC50 (DU-145 [41]): 26 µM
- IC50 (PC-3 [42]): 23 µM
- IC50 (HEp-2 [43]): 20 µM
- IC50 (MCF7 [44]): 25 µM
- IC50 (A549 [45]): 40 µM
- IC50 (SF-295): 8 µM
- IC50 (HCT-15 [46]): 11 µM
- inhibition of growth at 20 µM (MCF7 [47]): 44%
